The list is not random: actives were taken first. Their share in the collection is about 3.1%.
SENP6 inh = SENP6 protease inhibition | AID 2599 | Q9GZR1 | inhibition, % at 10 µM | 1.8% of 330,000 active | Recombinant SENP6 catalytic domain, aminoluciferin luminescence;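 active means inhibition above about 50% at the single tested dose, limit read from the data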;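 further: plate controls were DMSO wells with enzyme for no effect and DMSO wells lacking enzyme for full effect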
SENP8 block-1 = SENP8 protease inhibition. Q96LD8. purified SENP8, Z-RLRGG-aminoluciferin cleavage, luminescence. inhibition, % at 10 µM. 1.2% of 330,000 active. AID 2540; in the data active means inhibition above about 50%
UBC13 polyUb = human UBC13 polyubiquitination inhibition | UBC13 polyubiquitin chain formation, TR-FRET | P61088 | AID 485273 | 0.47% of 330,000 active | inhibition, % at 20 µM; in the data active means inhibition above about 45%, passing the limit was not always enough
Target sequence (P61088 whole entry, looked up): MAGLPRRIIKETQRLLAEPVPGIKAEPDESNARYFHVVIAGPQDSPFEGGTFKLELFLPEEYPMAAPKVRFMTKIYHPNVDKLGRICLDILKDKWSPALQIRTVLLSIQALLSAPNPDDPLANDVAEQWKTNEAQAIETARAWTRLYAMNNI
Apaf1 inhib = blocks human Apaf-1 apoptosome activity; O14727; reconstituted apoptosome caspase-3 activity, DEVD-Rh110 fluorescence; inhibition, % at 20 µM; 0.71% of 330,000 active; active means inhibition of at least 40% at 20 µM;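 further: plate controls were DMSO wells for no effect and DEVD-CHO caspase inhibitor wells for full effect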
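System: reconstituted apoptosome with Apaf-1, cytochrome c, caspase-9, procaspase-3, dATP; Signal: Rh110 fluorescence intensity; Schedule: 30 min compound preincubation, 50 min activation, room temperature; Reagent: cytochrome c trigger plus (Z-DEVD)2-Rh110 caspase-3 substrate.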
SENP8 block-2 = blocks human SENP8 cleavage of Nedd8 substrate. Q96LD8. recombinant SENP8, Nedd8 substrate fluorescence. inhibition, % at 20 µM. 0.64% of 360,000 active. AID 602440; in the data active means inhibition mostly above about 40%, no sharp cut-off; inactive means mostly below about 27%
SENP7 inh = SENP7 protease inhibition | recombinant SENP7, Z-RLRGG-aminoluciferin luminescence, 40 min | 1.5% of 330,000 active | Q9BQF6 | inhibition, % at 5 µM;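 active means inhibition above about 50% at the single test dose, limit read from the data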;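 further: plate controls were DMSO with enzyme for no effect and no enzyme buffer wells for full effect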
SENP8 confirm = human SENP8 inhibition, confirmed; shares compounds with SENP7 inh; Recombinant SENP8, Z-RLRGG-aminoluciferin luminescence, 60 min; inhibition, % at 12.5 µM; 40% of 6,200 active; AID 488912;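 active means mean inhibition across replicates above about 50%, limit read from the data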
SENP6 confirm = confirmation of human SENP6 protease inhibitors; shares compounds with SENP7 inh; recombinant SENP6, Z-RLRGG-aminoluciferin luminescence; inhibition, % at 12.5 µM; 58% of 6,200 active
SENP7 confirm = human SENP7 inhibition, confirmed; shares compounds with SENP7 inh; recombinant SENP7, Z-RLRGG-aminoluciferin luminescence, 40 min; inhibition, % at 12.5 µM; 69% of 6,200 active
Casp3 SENP sel = caspase-3 inhibition (SENP selectivity assay); shares compounds with SENP7 inh; purified caspase-3, Z-DEVD-aminoluciferin luminescence, 60 min; inhibition, % at 12.5 µM; 60% of 6,200 active;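 active means mean inhibition above about 50%, limit read from the data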;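 further: plate controls were enzyme with DMSO for no effect and wells without caspase-3 for full effect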
Target sequence (P42574 28-227 limits assumed): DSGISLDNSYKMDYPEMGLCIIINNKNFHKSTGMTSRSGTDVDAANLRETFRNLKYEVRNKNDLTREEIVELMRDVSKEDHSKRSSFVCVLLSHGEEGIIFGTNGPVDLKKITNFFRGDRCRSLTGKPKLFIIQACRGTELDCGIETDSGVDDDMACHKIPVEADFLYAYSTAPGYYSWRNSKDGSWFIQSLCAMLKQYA
Luc interf = interferes with luciferase luminescence in SENP counter-screen; shares compounds with SENP7 inh; inhibition, % at 12.5 µM; 39% of 6,200 active; Pre-incubated SENP8/Z-RLRGG-aminoluciferin, luciferase luminescence interference;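 active means mean inhibition above about 50% when retested at one dose, limit read from the data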;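 further: plate controls were DMSO wells with completed reaction for no effect and substrate without enzyme for full effect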
Apaf-1 inh conf = confirmation of Apaf-1 inhibitors | inhibition, % at 20 µM | shares compounds with Apaf1 inhib | 25% of 1,800 active | reconstituted apoptosome, caspase-3 DEVD-Rh110 fluorescence | AID 504614;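 active means mean inhibition of at least 40% at 20 µM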;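 further: plate controls were DMSO wells for no effect and DEVD-CHO caspase inhibitor control wells for full effect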
Rh110 interf inh = Rh110 signal interference in Apaf-1 inhibitor counter-screen. shares compounds with Apaf1 inhib. Rh110 fluorescence interference, quenched caspase reaction. activation (fluorescence interference), % at 20 µM. 1,800 tested, under 10 active. AID 504615;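 active means signal rise of 40% or more at 20 µM, treated as a fluorescence artifact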
The depositor's hits bear a star.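 How the source made its calls, unless noted: active means mean inhibition above about 50% in the one-dose retest (limit read from the data); inactive means the rest.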

`COc1ccc(NC(=O)Nc2cccs2)cc1OC` gave SENP6 inh -5, SENP8 block-1 -2, UBC13 polyUb 0, Apaf1 inhib -22, SENP8 block-2 -2 and SENP7 inh 14.
Screening Cc1ccc(C)c(S(=O)(=O)/N=C2\C=C(NS(=O)(=O)c3ccccc3)C(=O)c3ccccc32)c1 returned SENP6 inh 55*, SENP8 block-1 36, UBC13 polyUb -134, Apaf1 inhib 78*, SENP8 block-2 73*, SENP7 inh 11, SENP8 confirm 2, SENP6 confirm 29, SENP7 confirm -2, Casp3 SENP sel 6, Luc interf 1, Apaf-1 inh conf 59* and Rh110 interf inh 18.
`CN1OC[C@@H]2CN[C@H](c3cccc(Oc4ccccc4)c3)C[C@@H]21` gave SENP8 block-2 -15.
`NC(=O)c1c(NC(=O)c2ccc(F)cc2)sc2c1CCC2` gave SENP6 inh 31, SENP8 block-1 -5, UBC13 polyUb 2, Apaf1 inhib 12, SENP8 block-2 -147 and SENP7 inh 11.
`CCOC(=O)[C@]12CCCC=C1N(CCC1=CCCCC1)C(=O)[C@H](CC(=O)NCC1CCCCC1)C2` gave SENP8 block-2 6.
For COC(=O)C1=C(C)N(Cc2ccccc2)C(=S)N[C@H]1c1cccc(F)c1 the results were SENP6 inh 6, SENP8 block-1 2, UBC13 polyUb 15, Apaf1 inhib 7, SENP8 block-2 -2 and SENP7 inh 3.
CN(C)Cc1csc(NC(=O)Nc2ccccc2Cc2ccccc2)n1 was read as SENP8 block-2 19.
`Cc1ccc2[nH]c3c(c2c1)CN(C(=O)CN1CCCc2ccccc21)CC3` gave SENP6 inh 95*, SENP8 block-1 36, UBC13 polyUb -29, Apaf1 inhib 78*, SENP8 block-2 -14, SENP7 inh 34, SENP8 confirm -9, SENP6 confirm -6, SENP7 confirm -7, Casp3 SENP sel 2, Luc interf 1, Apaf-1 inh conf 15 and Rh110 interf inh 8.
COc1cccc(Cn2c(N)c(C#N)c3nc4ccccc4nc32)c1OC was read as SENP6 inh 85*, SENP8 block-1 38, UBC13 polyUb -6, Apaf1 inhib 92*, SENP8 block-2 -380, SENP7 inh 26, SENP8 confirm -19, SENP6 confirm -11, SENP7 confirm -8, Casp3 SENP sel -9, Luc interf -7, Apaf-1 inh conf 11 and Rh110 interf inh 8.

Screening data as filed in PubChem BioAssay.
